Source: ChEMBL document CHEMBL4834454 (Bioorg Med Chem, 2021)

Experiments:
Cannabinoid receptor 2 [1] = biological target: T1, Cannabinoid receptor 2 (Homo sapiens, UniProt P34972); experiment: Agonist activity at human CB2 receptor expressed in CHO-RD-HGA16 cells overexpressing Galpha16 assessed as stimulation of calcium mobilization measured every 1 sec for 90 secs by Calcium-3 dye based FLIPR assay relative to Emax of CP55940; format: functional, cell-based; details: time 90.0 sec
Method in brief: (§1)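 Agonist screen. […] They were pretreated with vehicle (BSA/DMSO/EtOH buffer) for 15 min, and a single concentration of test compound was added at 10 s. Fluorescence (485/525 nm) was read for 90 s. RFU is expressed as % of CP55,940 Emax RFU. Line 1 uses hCB1 cells; line 2 uses hCB2 cells.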

Cannabinoid receptor 1 [2] = biological target: T2, Cannabinoid receptor 1 (Homo sapiens, UniProt P21554); experiment: Agonist activity at human CB1 receptor expressed in CHO-RD-HGA16 cells overexpressing Galpha16 assessed as stimulation of calcium mobilization measured every 1 sec for 90 secs by Calcium-3 dye based FLIPR assay relative to Emax of CP55940; format: functional, cell-based; details: time 90.0 sec; method in brief: as §1
T2 sequence (P21554 whole entry): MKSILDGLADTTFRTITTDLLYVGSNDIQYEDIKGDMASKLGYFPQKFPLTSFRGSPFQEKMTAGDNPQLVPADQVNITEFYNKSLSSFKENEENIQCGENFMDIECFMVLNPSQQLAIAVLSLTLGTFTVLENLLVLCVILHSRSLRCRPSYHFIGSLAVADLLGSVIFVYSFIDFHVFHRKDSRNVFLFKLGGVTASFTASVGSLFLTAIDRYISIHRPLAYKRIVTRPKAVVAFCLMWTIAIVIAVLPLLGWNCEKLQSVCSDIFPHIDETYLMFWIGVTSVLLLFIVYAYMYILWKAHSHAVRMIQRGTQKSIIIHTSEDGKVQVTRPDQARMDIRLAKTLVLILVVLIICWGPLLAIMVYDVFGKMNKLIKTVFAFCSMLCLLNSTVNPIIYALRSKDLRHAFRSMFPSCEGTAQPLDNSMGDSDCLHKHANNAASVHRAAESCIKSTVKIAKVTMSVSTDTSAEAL

Cannabinoid receptor 2 [3] = biological target: T1, Cannabinoid receptor 2; experiment: Antagonist activity at human CB2 receptor expressed in CHO-RD-HGA16 cells overexpressing Galpha16 assessed as inhibition of CP55940-stimulated calcium mobilization at 10 uM preincubated for 15 mins followed by agonist addition and measured every 1 sec for 90 secs by Calcium-3 dye based FLIPR assay; format: functional, cell-based; details: time 990.0 sec
Cannabinoid receptor 2 [4] = biological target: T1, Cannabinoid receptor 2; experiment: Antagonist activity at human CB2 receptor expressed in CHO-RD-HGA16 cells overexpressing Galpha16 assessed as inhibition of CP55940-stimulated calcium mobilization preincubated for 15 mins followed by agonist addition and measured every 1 sec for 90 secs by Calcium-3 dye based FLIPR assay; format: functional, cell-based
Cannabinoid receptor 1 [5] = biological target: T2, Cannabinoid receptor 1; experiment: Allosteric antagonist activity at human CB1 receptor expressed in CHO-RD-HGA16 cells overexpressing Galpha16 assessed as inhibition of CP55940-stimulated calcium mobilization preincubated for 15 mins followed by agonist addition and measured every 1 sec for 90 secs by Calcium-3 dye based FLIPR assay; format: functional, cell-based
Cannabinoid receptor 1 [6] = biological target: T2, Cannabinoid receptor 1; experiment: biochemical
Cannabinoid receptor 1 [7] = biological target: T2, Cannabinoid receptor 1; experiment: Allosteric antagonist activity at N-terminal 3HA-tagged human CB1 receptor expressed in HEK293 cells assessed as reduction in CP55940-stimulated inhibition of forskolin-induced cAMP accumulation measured for 20 mins by BRET assay; format: functional, cell-based

T1 sequence (P34972 whole entry): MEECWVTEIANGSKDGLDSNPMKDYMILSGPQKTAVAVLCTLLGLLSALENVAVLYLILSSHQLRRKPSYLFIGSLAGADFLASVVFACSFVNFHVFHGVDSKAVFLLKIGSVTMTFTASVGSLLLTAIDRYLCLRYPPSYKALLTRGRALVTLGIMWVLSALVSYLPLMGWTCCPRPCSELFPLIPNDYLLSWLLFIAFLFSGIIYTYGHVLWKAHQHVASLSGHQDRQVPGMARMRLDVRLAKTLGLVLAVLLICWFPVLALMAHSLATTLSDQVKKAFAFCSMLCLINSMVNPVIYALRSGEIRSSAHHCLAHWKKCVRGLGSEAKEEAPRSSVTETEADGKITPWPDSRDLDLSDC

Structure (SMILES) | Activity (Cannabinoid receptor 2 [1]) | Activity (Cannabinoid receptor 1 [2]) | inhibition (Cannabinoid receptor 2 [3]) | IC50 (Cannabinoid receptor 2 [4]) | IC50 (Cannabinoid receptor 1 [5]) | IC50 (Cannabinoid receptor 1 [6]) | IC50 (Cannabinoid receptor 1 [7])
CC(C)(CNC(=O)Nc1ccc(Cl)cc1)c1ccccc1 | < 10% | < 30% | < 50% | > 10 µM |  |  | 
O=C(NCCc1ccsc1)Nc1ccc(Cl)cc1 | < 10% | < 30% | < 50% | > 10 µM |  |  | 
CC(C)(Cc1ccccc1)NC(=O)Nc1ccc(Cl)cc1 | < 10% | < 30% | < 50% | > 10 µM |  |  | 
O=C(Nc1ccc(Cl)cc1)NC1(Cc2ccccc2)CC1 | < 10% | < 30% | < 50% | > 10 µM |  |  | 
CC(=O)NCCNC(=O)Nc1ccc(Cl)cc1 | < 10% | < 30% | < 50% | > 10 µM | 1580 nM |  | 
O=C(NCCc1cccnc1)Nc1ccc(Cl)cc1 | < 10% | < 30% | < 50% | > 10 µM |  |  | 
O=C(NCCN1CCCCC1)Nc1ccc(Cl)cc1 | < 10% | < 30% | < 50% | > 10 µM |  |  | 
O=C(NCc1ccccc1)Nc1ccc(Cl)cc1 | < 10% | < 30% | < 50% | > 10 µM |  |  | 
O=C(NCCc1cccs1)Nc1ccc(Cl)cc1 | < 10% | < 30% | < 50% | > 10 µM |  |  | 
CN(C)c1ccc(CCNC(=O)Nc2ccc(Cl)cc2)cc1 | < 10% | < 30% | < 50% | > 10 µM | 251 nM | 15.8 µM | 2510 nM
O=C(NCCN1CCCC1)Nc1ccc(Cl)cc1 | < 10% | < 30% | < 50% | > 10 µM |  |  | 
CCN(CC)c1ccc(CCNC(=O)Nc2ccc(Cl)cc2)cc1 | < 10% | < 30% | < 50% | > 10 µM | 3160 nM |  | 
O=C(NCCN1CCOCC1)Nc1ccc(Cl)cc1 | < 10% | < 30% | < 50% | > 10 µM |  |  | 
O=C(NCCc1ccccn1)Nc1ccc(Cl)cc1 | < 10% | < 30% | < 50% | > 10 µM | 3980 nM |  | 
O=C(NCCc1ccccc1)Nc1ccc(Cl)cc1 | < 10% |  | < 50% | > 10 µM | 200 nM | 6.31 µM | 3160 nM
O=C(NCCCc1ccccc1)Nc1ccc(Cl)cc1 | < 10% | < 30% | < 50% | > 10 µM | 3980 nM |  | 
O=C(NCCc1ccncc1)Nc1ccc(Cl)cc1 | < 10% | < 30% | < 50% | > 10 µM |  |  | 
Cc1ccc(CCNC(=O)Nc2ccc(Cl)cc2)o1 | < 10% | < 30% | < 50% | > 10 µM |  |  | 
O=C(Nc1ccc(Cl)cc1)Nc1cccc(-c2cccc(N3CCCC3)n2)c1 | < 10% | < 30% |  | > 10 µM |  |  | 
O=C(NCC1(c2ccccc2)CC1)Nc1ccc(Cl)cc1 | < 10% | < 30% | < 50% | > 10 µM | 5010 nM |  | 
O=C(NC[C@H]1C[C@@H]1c1ccccc1)Nc1ccc(Cl)cc1 (relative stereo) | < 10% | < 30% | < 50% | > 10 µM |  |  | 
O=C(NCC(F)(F)c1ccccc1)Nc1ccc(Cl)cc1 | < 10% | < 30% | < 50% | > 10 µM |  |  | 
CN1CCN(CCNC(=O)Nc2ccc(Cl)cc2)CC1 | < 10% | < 30% | < 50% | > 10 µM |  |  | 
CCc1c(C(=O)NCCc2ccc(N3CCCCC3)cc2)[nH]c2ccc(Cl)cc12 | < 10% |  | < 50% | > 10 µM | 794 nM | 1 µM | 158 nM
O=C(NCCc1ccc(N2CCCCC2)cc1)Nc1ccc(Cl)cc1 | < 10% |  | < 50% | > 10 µM | 794 nM | 1.26 µM | 
O=C(NCCc1ccc(N2CCCC2)cc1)Nc1ccc(Cl)cc1 | < 10% | < 30% | < 50% | > 10 µM | 794 nM | 39.8 µM | 
